Data taken from ChEMBL document CHEMBL4819012, “Discovery of novel 2-aryl-3-sulfonamido-pyridines (HoAns) as microtubule polymerization inhibitors with potent antitumor activities” (Eur J Med Chem, 2021).
Activity calls are given as the source filed them. The calls are words filed in the database; no cut-off is given here.

Experiments:
[1] = Antiproliferative activity against human HCCLM3 cells assessed as cell viability measured after 72 hrs by MTS method; type: functional, cell-based; conditions: HCCLM3, 72 h
Outline: (§1)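 Log-phase cells plated at 5×10^3–6×10^3 per well for 24 h, then given graded compound concentrations in fresh medium for 72 h, five replicate wells. Medium replaced with medium containing 10% MTS, 30 min or more at 37 °C in dark; OD 490 nm read. IC50 by nonlinear regression; mean ± SD of at least three experiments.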

BT-474 = assay: Antiproliferative activity against human BT-474 cells assessed as cell viability measured after 72 hrs by MTS method; type: functional, cell-based; conditions: BT-474, 72 h; outline: as §1
SK-BR-3 = assay: Antiproliferative activity against human SK-BR-3 cells assessed as cell viability measured after 72 hrs by MTS method; type: functional, cell-based; conditions: SK-BR-3, 72 h; outline: as §1
RKO [2] = assay: Antiproliferative activity against human RKO cells assessed as cell viability measured after 72 hrs by MTS method; type: functional, cell-based; outline: as §1
Tubulin (Homo sapiens) [3] = biological target: T1, Tubulin (Homo sapiens) (UniProt P68371+Q9H4B7+P0DPH7+P68366+Q13509+Q71U36+P04350+Q3ZCM7+P07437+P68363+Q9BQE3+Q6PEY2+Q13885+Q9BVA1+Q9BUF5); assay: Inhibition of tubulin polymerization in human RKO cells assessed as fragmentation of microtubule at 1 uM measured 24 hrs by DAPI staining based immunoflourescence assay; type: cell-based
Outline: (§2)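 RKO cells on coverslips (2.5×10^5 per well) incubated overnight, then treated for 24 h at 0.5 or 1 μM, DMSO, or 1 μM comparators. Fixed in cold methanol 10 min, permeabilized with 0.25% Triton X-100, blocked in 1% BSA at 4 °C overnight. Stained with anti-β-tubulin (1:100, 2 h RT) and Alexa Fluor 594 secondary (1:500, 1 h), nuclei with DAPI; imaged by fluorescence microscopy.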

RKO [4] = assay: Induction of cell cycle arrest in human RKO cells assessed as accumulation of cells in G1 phase at 1 uM measured after 24 hrs by PI staining based flow cytometry method (reference value: 39.54%); type: functional
RKO [5] = assay: Induction of cell cycle arrest in human RKO cells assessed as accumulation of cells in S phase at 1 uM measured after 24 hrs by PI staining based flow cytometry method (reference value: 49.66%); type: functional
SW-620 [6] = assay: Induction of cell cycle arrest in human SW-620 cells assessed as accumulation of cells in G2 phase at 1 uM measured after 24 hrs by PI staining based flow cytometry method (reference value: 13.83%); type: functional
PANC-1 [7] = assay: Induction of cell cycle arrest in human PANC-1 cells assessed as accumulation of cells in G1 phase at 1 uM measured after 24 hrs by PI staining based flow cytometry method (reference value: 31.35%); type: functional
PANC-1 [8] = assay: Induction of cell cycle arrest in human PANC-1 cells assessed as accumulation of cells in G2 phase at 1 uM measured after 24 hrs by PI staining based flow cytometry method (reference value: 3.63%); type: functional
RKO [9] = assay: Induction of apoptosis in human RKO cells assessed as viable cells at 1 uM measured after 24 hrs by PI/Annexin V staining based flow cytometry assay (reference value: 96.6%); type: functional; conditions: read-out: Activity
RKO [10] = assay: Induction of apoptosis in human RKO cells assessed as early apoptotic cells at 1 uM measured after 24 hrs by PI/Annexin V staining based flow cytometry assay (reference value: 2.58%); type: functional
SW-620 [11] = assay: Induction of apoptosis in human SW-620 cells assessed as viable cells at 1 uM measured after 24 hrs by PI/Annexin V staining based flow cytometry assay (reference value: 93.89%); type: functional; conditions: read-out: Activity
RKO [12] = assay: Induction of apoptosis in human RKO cells assessed as increase in Bax expression at 0.5 to 1 uM measured after 24 hrs by western blot assay; type: functional, cell-based; conditions: dose 0.5-1 µM
Outline: (§3)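 RKO or SW620 cells at 4×10^5–5×10^5 per well treated with 0.5 and 1 µM for 24 h; lysed in SDS loading buffer, boiled, SDS-PAGE, PVDF transfer; probed with anti-Bax or anti-cleaved PARP (1:1000) overnight at 4 °C, HRP secondary, ECL detection; β-actin control.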

RKO [13] = assay: Induction of apoptosis in human RKO cells assessed as increase in cleaved PARP levels at 0.5 to 1 uM measured after 24 hrs by western blot assay; type: functional, cell-based; conditions: dose 0.5-1 µM; outline: as §3
RKO [14] = assay: Induction of apoptosis in human RKO cells assessed as increase in ROS levels at 0.5 uM measured after 24 hrs by DCFH-DA staining based flow cytometry method relative to control; type: functional
Outline: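 Cells at 5×10^5 per well exposed to 0.25 or 0.5 µM for 24 h, then loaded with 5 µM DCFH-DA in serum-free medium 30 min at 37 °C; washed, harvested, read by flow cytometry (ex 488/em 525 nm). ROS given as ratio of treated to control; at least three experiments.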

HUVEC [15] = assay: Anti-vascular activity against human HUVEC cells assessed as wound closure at 1 uM measured after 24 hrs by wound closure assay (reference value: 71.8%); type: functional
HUVEC [16] = assay: Cytotoxicity against human HUVEC cells assessed as inhibition of cell proliferation measured after 24 hrs by MTS assay; type: cell-based
Outline: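 HUVECs exposed to graded concentrations for 24 h; viability read by MTS assay; IC50 reported as mean ± SD.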

SW-620 [17] = assay: Antitumour activity against human SW-620 cells xenografted in Athymic nude mouse assessed as decrease in tumour growth at 25 mg/kg per two days, po measured after 20 days; type: functional; set-up: scale not given: the % may be the effect or the level left; conditions: time 20 day
Outline: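 Nude mice inoculated s.c. in right armpit with 5×10^6 SW620 cells in 125 µL PBS; at about 100 mm³ randomized, n = 6. Dosed orally 25 mg/kg every 2 days for 20 days in DMSO:corn oil 1:9. Tumour volume (L×W²/2) and body weight measured every 2 days; inhibition from final tumour weight vs vehicle.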

[18] = Toxicity against Athymic nude mouse xenografted with SW-620 cells assessed as changes in body weight at 25 mg/kg per two days, po measured after 20 days; type: organism-based; conditions: in vivo, 480 h, time 20 day
Outline: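 Nude mice given 5×10^6 SW620 cells s.c. into the right armpit; at ~100 mm³ randomized (n = 6). Dosed orally at 25 mg/kg every 2 days in DMSO:corn oil 1:9 (100 μL) for 20 days; vehicle controls dosed on the same schedule. Body weight recorded every 2 days.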

Tubulin (Homo sapiens) [19] = biological target: T1, Tubulin (Homo sapiens); assay: Inhibition of tubulin polymerization in human RKO cells assessed as morphology changed to fusiform at 1 uM measured 24 hrs by DAPI staining based immunoflourescence assay; type: cell-based; conditions: in the assay text read “changed to round from fusiform” for “changed to fusiform”; outline: as §2
SW-620 [20] = assay: Induction of cell cycle arrest in human SW-620 cells assessed as reduction in Cyclin B1 expression at 0.5 to 1 uM measured after 24 hrs by western blot assay; type: functional, cell-based; conditions: dose 0.5-1 µM
Outline: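 RKO or SW620 cells (4×10^5–5×10^5 per well) exposed to 0.5 or 1 μM or DMSO for 24 h. Lysed in SDS loading buffer, boiled, run on 8–15% SDS-PAGE and moved to PVDF. Blocked in 5% milk, probed overnight at 4 °C with anti-Cdc2 or anti-cyclin B1 (1:1000), β-actin as reference. HRP secondary and ECL detection. Done at least three times.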

Compound | IC50 [1] [nM] | IC50 (BT-474) [nM] | IC50 (SK-BR-3) [nM] | IC50 (RKO [2]) [nM] | inhibition (Tubulin (Homo sapiens) [3]) | Activity (RKO [4]) [%] | Activity (RKO [5]) [%] | Activity (SW-620 [6]) [%] | Activity (PANC-1 [7]) [%] | Activity (PANC-1 [8]) [%] | viability at 1 µM (RKO [9]) [%] | Activity (RKO [10]) [%] | viability at 1 µM (SW-620 [11]) [%] | Activity (RKO [12]) | Activity (RKO [13]) | fold change (FC) (RKO [14]) | Activity (HUVEC [15]) [%] | IC50 (HUVEC [16]) [nM] | Activity (SW-620 [17]) [%] | Activity [18] | further results
COc1ccc(S(=O)(=O)Nc2cccnc2-c2ccc(C#N)c(F)c2)cc1 | 963 | 1190 | 431 | 170 | Active | 8.75 | 43.49 | 76.28 | 2.04 | 28.01 | 61 | 36.65 | 87.3 | Active | Active | 1.5 | 20.1 | 8900 | 53.6 | Non-Toxic | inhibition (Tubulin (Homo sapiens) [19]): Active; Activity (SW-620 [20]): Active
COc1ccc(S(=O)(=O)Nc2cccnc2Nc2ccc(O)cc2)cc1 [ABT-751] | 671 | 8390 | 143 | 633 | Active | 0.98 | 46.23 | 17.69 | 31.44 | 64.83 | 88.4 | 10.16 | 85.6 | Active | Active | 2 | 18 | 9200 | 49.3 | Non-Toxic | inhibition (Tubulin (Homo sapiens) [19]): Active; Activity (SW-620 [20]): Active
